Test results: ChEMBL document CHEMBL1155196, “N-hydroxybenzimidazole inhibitors of the transcription factor LcrF in Yersinia: novel antivirulence agents” (J Med Chem, 2009)
Active and inactive are the calls of the source. The calls are words filed in the database; no cut-off is given here.

Key:
J774.A1 [1] = assay: Cytotoxicity against mouse J774A1 cells assessed as LDH release at 50 ug/mL after 18 hrs by colorimetric assay; assay type: cell-based; conditions: j774.a1, 18 h
[2] = Inhibition of 6His-tagged Yersinia sp. LcrF binding to biotinylated double-stranded DNA by cell free-based chemiluminescence assay
Outline: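 Biotinylated double-stranded DNA carrying LcrF sites (2 nM) captured on streptavidin plates and incubated with 6His-LcrF (20 nM) plus titrated inhibitor in Hepes/ammonium sulfate/KCl/EDTA buffer with 0.2% polysorbate 20 and 0.5% non-fat milk. After washing, anti-6His then HRP secondary antibody, chemiluminescence read-out. % inhibition against control wells, curve-fitted IC50; mostly mean of two independent experiments.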

[3] = system: Yersinia pseudotuberculosis; assay: Antimicrobial activity against Yersinia pseudotuberculosis after 18 to 24 hrs by CLSI microdilution test; assay type: functional
[4] = target: T1, HTH-type transcriptional regulator ExsA (Pseudomonas aeruginosa (strain ATCC 15692 / PAO1 / 1C / PRS 101 / LMG12228), UniProt P26993); assay: Inhibition of Pseudomonas aeruginosa ExsA binding to DNA
T1 sequence (P26993 whole entry): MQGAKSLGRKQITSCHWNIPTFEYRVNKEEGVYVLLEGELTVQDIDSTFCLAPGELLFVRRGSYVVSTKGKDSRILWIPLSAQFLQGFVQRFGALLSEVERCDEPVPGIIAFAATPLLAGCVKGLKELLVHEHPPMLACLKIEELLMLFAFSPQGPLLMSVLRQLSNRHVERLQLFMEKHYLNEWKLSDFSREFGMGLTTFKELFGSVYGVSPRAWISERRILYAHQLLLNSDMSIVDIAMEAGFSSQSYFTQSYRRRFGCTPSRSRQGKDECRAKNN
Outline: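 ExsA-DNA binding run like the LcrF plate assay: immobilised biotinylated DNA, His-tagged regulator, titrated inhibitor, washing, anti-6His/HRP chemiluminescent detection, % inhibition against control wells, curve-fitted IC50.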

Staphylococcus aureus = assay: Antimicrobial activity against Staphylococcus aureus RN450 after 18 to 24 hrs by CLSI microdilution test; assay type: functional
Escherichia coli = assay: Antimicrobial activity against Escherichia coli ATCC 25922 after 18 to 24 hrs by CLSI microdilution test; assay type: functional
[5] = Inhibition of Salmonella sp. SlyA binding to DNA
Outline: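 Same format as the LcrF ELISA-type assay. Biotinylated double-stranded DNA carrying the binding sequence was captured on streptavidin-coated wells with His-tagged SlyA and titrated inhibitor. Buffer was 20 mM Hepes, 10 mM ammonium sulfate, 30 mM KCl, 1 mM EDTA, 0.2% polysorbate 20 and 0.5% non-fat milk. After washing, bound complex was detected with anti-6His then HRP secondary and chemiluminescence. IC50 came from dose-response fits against control wells.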

J774.A1 [6] = assay: Inhibition of Yersinia pseudotuberculosis YP3 pIB1 LcrF-mediated cytotoxicity against mouse J774A1 cells assessed as LDH release at 50 ug/mL after 18 hrs by colorimetric assay; assay type: cell-based; conditions: Yersinia pseudotuberculosis YPIII
Outline: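 J774A.1 macrophages plated at 2 × 10^4 per well the day before. Y. pseudotuberculosis YPIIIpIB1 grown in 2-YT with 20 mM MgCl2 and 20 mM sodium oxalate, 90 min at 26 °C then 90 min at 37 °C. Infection at MOI 5–10 in DMEM, 2 h at 37 °C, 5% CO2. Gentamicin 50 μg/mL added, then ~18 h. Compound at 50 μg/mL in both culture and wells; vehicle DMSO/0.4% ethanolamine. LDH release measured colorimetrically, expressed as % of wild-type vehicle cytotoxicity.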

Nucleic Acid = assay: Binding affinity to supercoiled Escherichia coli pET-15b DNA after 30 mins by agarose gel electrophoresis assay; assay type: nucleic-acid assay
Outline: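 Nonspecific DNA binding: compounds diluted to 1 mg/mL in DMSO with 0.4% ethanolamine, then added 1:10 (final 100 μg/mL) to 100 ng supercoiled pET-15b plasmid in 20 mM Hepes pH 7.6, 10 mM ammonium sulfate, 30 mM KCl, 1 mM EDTA, 0.2% polysorbate-20; 30 min room temperature; 0.8% agarose gel, ethidium bromide stain; migration shift scored; vehicle control.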

Structure (SMILES) | Activity (J774.A1 [1]) | IC50 [2] [µM] | further results
O=C(Nc1ccc(-c2nc3ccc([N+](=O)[O-])cc3n2O)cc1)c1ccc(F)cc1 | Non-toxic | 17.7 | 
N#Cc1ccc2nc(-c3ccc(NC(=O)/C=C/c4ccc(F)cc4)cc3)n(O)c2c1 | Non-toxic | 8.3 | 
Cc1cc2nc(-c3ccc(NC(=O)/C=C/c4ccc(F)cc4)cc3)n(O)c2cc1[N+](=O)[O-] | Non-toxic | 7.6 | MIC [3]: > 64 µg/mL; IC50 [4]: 6.7 µM; MIC (Staphylococcus aureus): > 64 µg/mL; MIC (Escherichia coli): > 64 µg/mL; IC50 [5]: > 52 µM; Activity (J774.A1 [6]): Active
O=C(/C=C/c1ccc(F)cc1)Nc1ccc(-c2nc3ccc([N+](=O)[O-])cc3n2O)cc1 | Non-toxic | 3.9 | MIC [3]: > 64 µg/mL; IC50 [4]: 3.5 µM; MIC (Staphylococcus aureus): > 64 µg/mL; MIC (Escherichia coli): > 64 µg/mL; IC50 [5]: > 53.8 µM; Activity (J774.A1 [6]): Active
CN(C)c1cc2nc(-c3ccc(NC(=O)/C=C/c4ccc(F)cc4)cc3)n(O)c2cc1[N+](=O)[O-] | Non-toxic | 66 | 
O=C(/C=C/c1ccc(F)cc1)Nc1ccc(-c2nc3ccncc3n2O)cc1 | Non-toxic | > 54.8 | 
CC(=O)c1ccc2nc(-c3ccc(NC(=O)/C=C/c4ccc(F)cc4)cc3)n(O)c2c1 | Non-toxic | 39.4 | 
CS(=O)(=O)c1ccc2nc(-c3ccc(NC(=O)/C=C/c4ccc(F)cc4)cc3)n(O)c2c1 | Non-toxic | 87.4 | 
O=C(/C=C/c1ccc(F)cc1)Nc1ccc(-c2nc3ccc(C(=O)O)cc3n2O)cc1 | Non-toxic | 38.5 | 
O=C(/C=C/c1ccc(-n2cnnc2)cc1)Nc1ccc(-c2nc3ccc([N+](=O)[O-])cc3n2O)cc1 | Non-toxic | 35.7 | 
O=C(/C=C/c1ccc(F)cc1)Nc1ccc(-c2nc3ccc([N+](=O)[O-])cc3n2O)nc1 | Non-toxic | 10.8 | Activity (J774.A1 [6]): inactive
O=C(/C=C/c1ccc(F)cc1)Nc1ccc(-c2nc3cc(F)c([N+](=O)[O-])cc3n2O)cc1 | Non-toxic | 26.6 | 
COc1ccc(/C=C/C(=O)Nc2ccc(-c3nc4ccc([N+](=O)[O-])cc4n3O)cc2)c(OC)c1 | Non-toxic | 38.5 | 
CN1CCN(CCOc2cc3nc(-c4ccc(NC(=O)/C=C/c5ccc(F)cc5)cc4)n(O)c3cc2[N+](=O)[O-])CC1 | Non-toxic |  | IC50 (Nucleic Acid): 3.1 µM
O=C(/C=C/c1ccc(F)cc1)Nc1ccc(-c2nc3ccc(C(F)(F)F)cc3n2O)cc1 | Non-toxic | 59.7 | 
O=C(/C=C/c1ccc(F)c(F)c1)Nc1ccc(-c2nc3ccc([N+](=O)[O-])cc3n2O)cc1 | Non-toxic | 14.5 | Activity (J774.A1 [6]): Active
COc1cc(NC(=O)/C=C/c2ccc(F)cc2)ccc1-c1nc2ccc([N+](=O)[O-])cc2n1O | Non-toxic | 13.5 | 
O=C(/C=C/c1ccc(F)cc1)NCc1ccc(-c2nc3ccc([N+](=O)[O-])cc3n2O)cc1 | Non-toxic | 14 | 
O=C(/C=C/c1ccc(-c2c[nH]cn2)cc1)Nc1ccc(-c2nc3ccc([N+](=O)[O-])cc3n2O)cc1 | Non-toxic | > 44.8 | 
O=C(/C=C/c1ccc(F)cc1)Nc1ccc(-c2nc3ccc(-n4ccnc4)cc3n2O)cc1 | Non-toxic | 37.3 | 
O=C(CCc1ccc(F)cc1)Nc1ccc(-c2nc3ccc([N+](=O)[O-])cc3n2O)cc1 | Non-toxic | > 53.5 | 
O=C(/C=C/c1ccc(F)cc1)Nc1ccc(-c2nc3ccc([N+](=O)[O-])cc3n2O)c(F)c1 | Non-toxic | 6.5 | 

Structure (SMILES) | Activity (J774.A1 [1]) | IC50 [2] [µM] | further results
CN(C)CCN(C)c1cc2nc(-c3ccc(NC(=O)/C=C/c4ccc(F)cc4)cc3)n(O)c2cc1[N+](=O)[O-] | Non-toxic |  | IC50 (Nucleic Acid): 3.3 µM
O=C(/C=C/c1ccc(F)cc1)Nc1ccc(-c2nc3ccc([N+](=O)[O-])cc3n2O)cn1 | Non-toxic | 7.4 | 
CN(C)c1ccc(/C=C/C(=O)Nc2ccc(-c3nc4ccc([N+](=O)[O-])cc4n3O)cc2)cc1 | Non-toxic | 16.9 | 
O=C(/C=C/c1ccc(O)cc1)Nc1ccc(-c2nc3ccc([N+](=O)[O-])cc3n2O)cc1 | Non-toxic | > 57 | 
O=C(/C=C/c1ccc(F)cc1)Nc1ccc(-c2nc3ccc(Cl)cc3n2O)cc1 | Non-toxic | > 100 | 
O=C(/C=C/c1ccc(F)cc1)Nc1ccc(-c2nc3ccc(-n4cccn4)cc3n2O)cc1 | Non-toxic | 53.7 | 
Cc1cc(-c2nc3ccc([N+](=O)[O-])cc3n2O)ccc1NC(=O)/C=C/c1ccc(F)cc1 | Non-toxic | 25.3 | 
O=C(/C=C/c1ccc(F)cc1)Nc1ccc(-c2nc3ccc([N+](=O)[O-])cc3n2O)cc1F | Non-toxic | 20.7 | 
O=C(/C=C/c1ccc(C(F)(F)F)cc1)Nc1ccc(-c2nc3ccc([N+](=O)[O-])cc3n2O)cc1 | Non-toxic | 6.4 | 
O=C(/C=C/c1ccccc1)Nc1ccc(-c2nc3ccc([N+](=O)[O-])cc3n2O)cc1 | Non-toxic | 6.9 | 
O=C(Cc1ccc(F)cc1)Nc1ccc(-c2nc3ccc([N+](=O)[O-])cc3n2O)cc1 | Non-toxic | > 58.4 | 
O=C(/C=C/c1ccc(F)cc1)Nc1ccc(-c2nc3ccccc3n2O)cc1 | Non-toxic | > 100 | 
CC(C)c1ccc(/C=C/C(=O)Nc2ccc(-c3nc4ccc([N+](=O)[O-])cc4n3O)cc2)cc1 | Non-toxic | > 50.9 | 
CCOc1cc2nc(-c3ccc(NC(=O)/C=C/c4ccc(F)cc4)cc3)n(O)c2cc1[N+](=O)[O-] | Non-toxic | 17.1 | Activity (J774.A1 [6]): Active
COc1ccccc1/C=C/C(=O)Nc1ccc(-c2nc3ccc([N+](=O)[O-])cc3n2O)cc1 | Non-toxic | 20.9 | 
N#Cc1ccc(/C=C/C(=O)Nc2ccc(-c3nc4ccc([N+](=O)[O-])cc4n3O)cc2)cc1 | Non-toxic | 16.4 | Activity (J774.A1 [6]): Active
O=C(/C=C/c1ccc(F)cc1F)Nc1ccc(-c2nc3ccc([N+](=O)[O-])cc3n2O)cc1 | Non-toxic | 5 | 
O=C(NCc1ccc(-c2nc3ccc([N+](=O)[O-])cc3n2O)cc1)c1ccc(F)cc1 | Non-toxic | > 58.4 | 
COc1ccc(/C=C/C(=O)Nc2ccc(-c3nc4ccc([N+](=O)[O-])cc4n3O)cc2)cc1 | Non-toxic | 8 | MIC [3]: > 64 µg/mL; IC50 [4]: 5.9 µM; MIC (Staphylococcus aureus): > 64 µg/mL; MIC (Escherichia coli): > 64 µg/mL; IC50 [5]: > 55.2 µM; Activity (J774.A1 [6]): Active
O=C(/C=C/c1ccc(F)cc1)Nc1ccc(-c2nc3ccc(F)cc3n2O)cc1 | Non-toxic | > 100 | 
Cc1ccc(/C=C/C(=O)Nc2ccc(-c3nc4ccc([N+](=O)[O-])cc4n3O)cc2)cc1 | Non-toxic | 0.8 | Activity (J774.A1 [6]): inactive
